An excerpt weighted towards active compounds, which were near 3.4% of everything screened.
MC4R barr agon – agonists of human melanocortin 4 receptor (MC4R) beta-arrestin; P32245; U2OS MC4R beta-arrestin complementation, luminescence; percent of melanotan II response, DMSO zero; activation, % at 8.9 µM; 360,000 tested, 0.98% active;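 active = activation above a per-plate cutoff, the mean activation of sample wells on that plate plus 3 SD, cut at about 8% in these data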
TMEM16A inh – inhibitors of mouse TMEM16A calcium-activated chloride channel | Q8BHY3 | HEK293 TMEM16A/YFP iodide influx fluorescence, ionomycin | normalized B-score (activity score, 25-100; higher = stronger inhibition) at 10 µM | 310,000 tested, 1.2% active | AID 588511;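 active = ratio plate-corrected score three or more library SD toward inhibition, starting fluorescence score within five deviations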;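 also: score derived from kinetic fluorescence span divided by baseline fluorescence per well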
m5-HT2A agonist – activates the mouse 5-HT2A serotonin receptor | activation, % at 7.6 µM | P35363 | 360,000 tested, 0.66% active | CHO-K1 mHTR2A beta-arrestin complementation, luminescence; percent of 30 µM serotonin response;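 active = activation above a run cutoff, the mean activation of all tested compounds plus 3 SD, cut at about 14% in these data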;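 also: 0% = plate median of compound wells and 100% = 30 µM serotonin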
Target sequence (P35363 whole entry, looked up): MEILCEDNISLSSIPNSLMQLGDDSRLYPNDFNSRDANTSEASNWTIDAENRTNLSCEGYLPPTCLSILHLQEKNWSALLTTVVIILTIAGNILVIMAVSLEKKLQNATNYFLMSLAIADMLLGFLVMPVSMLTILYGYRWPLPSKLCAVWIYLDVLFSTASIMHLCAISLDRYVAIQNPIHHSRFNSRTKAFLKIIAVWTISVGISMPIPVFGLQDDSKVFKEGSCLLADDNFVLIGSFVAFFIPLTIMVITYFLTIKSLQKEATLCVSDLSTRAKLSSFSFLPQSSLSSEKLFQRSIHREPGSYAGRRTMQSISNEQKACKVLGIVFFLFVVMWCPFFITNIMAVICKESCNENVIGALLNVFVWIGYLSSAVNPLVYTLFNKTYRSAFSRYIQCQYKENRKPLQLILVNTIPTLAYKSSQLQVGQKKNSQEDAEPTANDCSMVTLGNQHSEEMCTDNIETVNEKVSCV
beta cell repl – inducers of beta-cell replication in MIN6 cells. 330,000 tested, 0.29% active. MIN6 cells proliferation, ATPlite luminescence, 48 h; cells starved in 0.2% serum; 100% = growth in 10% serum. proliferation, % at 10 µM;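 active = compounds whose signal lies at least 3.5 SD above the mean of all wells on their plate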;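 also: 0% = DMSO-treated cells in low-serum medium and 100% = 10% serum control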
MC4R antag cAMP – antagonists of human melanocortin 4 receptor (MC4R); inhibition, % at 6.5 µM; AID 540295; P32245; MC4R-expressing cells, MTII-stimulated cAMP, LANCE TR-FRET; 360,000 tested, 0.48% active;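 active = inhibition above its plate's cutoff, the mean of tested wells on that plate plus 3 SD, cut at about 29% in these data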;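 also: 0% = Melanotan II alone and 100% = Melanotan II plus saturating MCL0020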
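material = U2OS cells stably expressing human melanocortin 4 receptor (MC4R) | also added = Melanotan II challenge | dosing = single nominal compound dose of 6.5 µM | detection = TR-FRET with Eu-cAMP and labeled anti-cAMP, 671 nm | replication = singlicate | timing = compound 30 min, challenge 1 h, detection 1 h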
ANO1 activ – mouse TMEM16A channel activation, primary screen. Q8BHY3. HEK293 TMEM16A/YFP-H148Q/I152L, iodide quench fluorescence; stronger effect = lower value. B-score at 10 µM. 340,000 tested, 0.3% active. AID 623877;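 active = fluorescence-ratio B-score plate-corrected deviation score at least 3 library SD below zero, with starting fluorescence score within 5 deviations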;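 also: channel opened by trigger with iodide after compound preincubation; score built on the fluorescence ratio of max minus min over baseline; more negative score means more quench and so TMEM16A activation or potentiation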
The depositor's hits bear a star; i = inactive; x = no result shown.

SMILES	MC4R barr agon	TMEM16A inh	m5-HT2A agonist	beta cell repl	MC4R antag cAMP	ANO1 activ
CC(C)n1nnnc1SCC(=O)N1CCN(Cc2ccc3c(c2)OCCO3)CC1	-3	x	4	4	5	i
O=C(NC(Nc1ncc(S(=O)(=O)c2ccc([N+](=O)[O-])cc2)s1)(C(F)(F)F)C(F)(F)F)c1ccc(Cl)cc1	-2	100*	2	-5	15	i
O=C(Nc1ccc2c(c1)CCC2)c1cnn2c1NC(c1ccco1)CC2C(F)(F)F (stereo unspecified)	17*	i	6	0	12	i
Cc1onc(-c2ccccc2Cl)c1C(=O)N1C=CC(C(F)(F)Cl)=NCC1	-3	i	24*	-1	-3	i
COC(=O)c1c(C)oc2ccc(N(C(=O)c3ccncc3)S(=O)(=O)c3ccc(C)cc3)cc12	-2	100*	7	-6	-17	i
O=C(COc1ccc2c3c(c(=O)oc2c1)CCC3)Nc1ccccn1	-3	i	-2	-1	2	i
COc1ccccc1CNS(=O)(=O)c1ccc2c(c1)CC(C)N2C(=O)C1CCC1 (stereo unspecified)	-1	25*	7	-5	1	i
CCc1ccc(C(O)c2ncc(-c3ccc(C(F)(F)F)cc3)[nH]2)cc1 (stereo unspecified)	9.2*	x	-2	x	15	x
CC1(C(=O)NS(=O)(=O)c2cccc(Cl)c2)CCN1C(=O)c1cccc2ccccc12 (stereo unspecified)	-1	x	5	x	11	x
COc1cccc(CNc2cc(CSc3ccc(Cl)cc3)nc(C)n2)c1	0	100*	-7	-3	-2	i
COC(=O)c1sc(-c2ccccc2)cc1NC(C)=O	-1	i	-1	4	1	i
CC1(Oc2cccc(F)c2)CCN(Cc2ccc(-c3ccccn3)cc2)C1 (stereo unspecified)	8.6*	x	-6	x	10	x
Cn1cc([N+](=O)[O-])c(C(=O)N2CCN(Cc3ccc4c(c3)OCO4)CC2)n1	2	i	-2	-1	-6	i
CSc1ncccc1C(=O)Nc1cccc(S(=O)(=O)N2CCCCCC2)c1	-4	x	-4	-1	4	i
N#CC(c1ccc(F)cc1)c1ccc(C(=O)c2ccccc2)cc1 (stereo unspecified)	-2	100*	-4	-3	3	i
COc1ccc(CNC(=O)c2cc3c(C)nc4ccccc4c3o2)c(OC)c1	8.6*	i	6	-6	6	x
Cc1cccc(Nc2nc(-c3ccc(O)cc3O)cs2)n1	9.4*	i	3	-5	12	i
CN(C)S(=O)(=O)N1CCC(Oc2cccc(C(=O)NC3CCCCCC3)c2)CC1	-1	i	9	-5	5	i
CCOc1ccccc1NC(=S)NCCc1ccccc1	-2	i	-9	-5	2	-5.2*
CCCCC(=O)N(c1ccc(C(=O)O)cc1)c1nc(-c2ccc(Cl)cc2)c(CC)s1	1	100*	9	-7	8	i
Cc1ccc(C)c(NC(=O)c2cc([N+](=O)[O-])cc([N+](=O)[O-])c2)c1	-1	i	2	-3	-1	i
COc1cc(NC(=O)COc2c(C)cc(C)cc2[N+](=O)[O-])c(OC)cc1Cl	8.4*	i	4	-2	7	i
CCCCCCn1ccc(=N)cc1	-1	i	-1	-5	3	i
CC(Oc1ccc(Cl)cc1)C(=O)Nc1ccccc1N1CCOCC1 (stereo unspecified)	3	x	-2	-5	13	i
CCOc1ccc(-n2c(Cc3cc(=O)[nH]c(=O)[nH]3)nnc2SC(C)C(=O)OC)cc1 (stereo unspecified)	0	i	3	0	12	i
SMILES	MC4R barr agon	TMEM16A inh	m5-HT2A agonist	beta cell repl	MC4R antag cAMP	ANO1 activ
O=c1[nH]c(Cc2ccc(Cl)cc2)nc2ccccc12	1	i	5	1	3	i
CC1(C(=O)NS(=O)(=O)c2ccccc2Cl)CCN1C(=O)c1ccccc1 (stereo unspecified)	-2	x	7	x	6	x
O=C(OCC12CC3CC(CC(C3)C1)C2)c1ccc(NCc2cc(O)ccc2O)cc1	11*	x	3	x	1	i
Cc1ccc(-c2nn(-c3ccc(F)cc3)cc2C(=O)N2CCN(C3CCS(=O)(=O)C3)CC2)cc1 (stereo unspecified)	-2	x	-2	5	0	-37*
COc1ccc(N2CCN(C(=O)CCc3nnc4ccc(N5CCOCC5)nn34)CC2)cc1	0	i	8	-3	-2	i
COc1ccc(-c2c(C)nc(N)nc2-c2ccc(OCc3ccc(C)cc3)cc2O)cc1OC	9.6*	i	-1	-3	4	i
CCN1CC(C)(C)N(C(=O)c2ccccc2)CC1(C)C	-3	x	-3	x	2	i
CS(=O)(=O)N(CC(=O)N1CCc2ccccc2C1)c1ccccc1Br	-2	i	-2	-1	13	i
COC(=O)[C@]12CCCCC=C1N(CCC1=CCCCC1)C(=O)[C@H](CC(=O)N1CCN(C(=O)c3ccco3)CC1)C2	x	x	-2	x	x	x
N#CCC(CNc1ncc(C(F)(F)F)cc1Cl)OC(=O)c1cccc([N+](=O)[O-])c1 (stereo unspecified)	9.1*	i	-7	-2	-1	i
Cc1nn(C)c(C(=O)NC(=S)Nc2ccccc2Br)c1Cl	0	i	-4	-7	17	-6.7*
CCCOc1ccc(C(=O)NNC(=S)NC(=O)c2ccccc2)cc1	-5	100*	-4	-5	3	i
CCCCN(C(=O)C(C)Oc1ccc(Br)cc1)c1c(N)n(CC(C)C)c(=O)[nH]c1=O (stereo unspecified)	0	x	-4	0	2	i
CSc1ccc(CNc2ccc(Cl)cc2)cc1	1	25*	1	-3	7	i
O=C(CCl)N(c1ccccc1)C1CCCCC1	9.1*	i	-1	-7	3	i
O=C(CSc1ncccc1C(=O)O)Nc1ccc2c(c1)OCCO2	1	i	-3	-3	4	i
S=c1[nH]nc(Cc2ccccc2)n1Cc1ccco1	-1	i	15*	1	-2	i
Cc1ccc(C(=O)Nc2nc3ccccc3c(=O)s2)cc1	4	i	5	-4	-7	i
CC(C)N(C)c1ncnc2c1ncn2[C@H]1CN(CCN2CCOCC2)C[C@@H](CO)O1	-1	x	1	x	-3	x
CCOC(=O)CCc1c(C)c2ccc(OCc3nn[nH]n3)cc2oc1=O	-1	i	1	-3	5	i
Cc1cc(NC(=O)c2ccc(COc3ccc(Cl)c(C)c3)o2)no1	9.4*	i	7	-4	-1	i
